Results on 18 compounds are retold here after ChEMBL document CHEMBL1127620, “Synthesis and antibacterial activity of thiazolopyrazine-incorporated tetracyclic quinolone antibacterials” (1994).

Common to all, as to format: functional
In one assay the test system is Klebsiella pneumoniae. Kind of assay: In vitro minimum inhibitory concentration against gram-negative Kp, Klebsiella pneumoniae B54. The essentials: (§1)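 Two-fold agar dilution on Sensitivity Disk Agar-N (Japan Society of Chemotherapy method). Overnight broth cultures diluted in buffered saline with 0.01% gelatin to about 10⁶ CFU/mL. One loopful (5 μL/spot) inoculated onto plates containing graded agent concentrations. Incubation 37 °C, 18 h. MIC = lowest concentration inhibiting visible growth.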

The species named for assay [1] is Mus musculus. Kind of assay: Compound was tested for oral efficacy on systemic infections caused by Escherichia coli KC-14 in mice. In outline: (§2)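 Male ddY mice (25 g) infected intraperitoneally with 0.5 mL overnight brain heart infusion culture diluted in 5% gastric mucin, about 35 to 500 times the LD50. Compound given orally 1 h post-infection, as 1% aqueous gum arabic suspension or distilled water solution. Four dose groups of five mice. Survival followed daily for 7 days; ED50 by Weil method.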

For assay [2], the system named is Staphylococcus aureus. Kind of assay: In vitro minimum inhibitory concentration against gram-positive Sa (F), Staphylococcus aureus FDA 209P JC-1. The essentials: as §1
In assay [3] the test system is Staphylococcus epidermidis. Briefly: In vitro minimum inhibitory concentration against gram-positive Se, Staphylococcus epidermidis IAM 1296. The essentials: as §1
The species entered for assay [4] is Mus musculus. Kind of assay: Compound was tested for oral efficacy on systemic infections caused by Staphylococcus aureus IID803 in mice. The essentials:
as §2

In assay [5] the test system is Staphylococcus aureus. Briefly: In vitro minimum inhibitory concentration against gram-positive Sa (I), Staphylococcus aureus IID803. In outline:
as §1

For assay [6], the species on record is Mus musculus. Briefly: Compound was tested for oral efficacy on systemic infections caused by Escherichia coli KC-14 in mice. The essentials: as §2
The species named for assay [7] is Mus musculus. Briefly: Compound was tested for oral efficacy on systemic infections caused by Staphylococcus aureus IID803 in mice. In outline:
as §2

In assay [8] the test system is Escherichia coli. Briefly: Compound was tested for in vitro antibacterial activity (minimum inhibition concentration) against gram-negative Ec(K), Escherichia coli KC-14. The essentials: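 Two-fold agar dilution on Sensitivity Disk Agar-N (Japan Society of Chemotherapy method). Overnight broth cultures diluted in buffered saline with 0.01% gelatin to about 10⁶ CFU/mL; one loopful (5 μL/spot) inoculated onto plates with graded agent concentrations. Incubation 37 °C, 18 h; MIC = lowest concentration inhibiting visible growth.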

Assay [9] deals with Escherichia coli. Kind of assay: Compound was tested for in vitro antibacterial activity (minimum inhibition concentration) against gram-negative Ec(K), Escherichia coli KC-14. The essentials:
as §1

SMILES strings stand for the structures. Converted amounts (≈) assume the structure as drawn.

In the assay with Klebsiella pneumoniae, `CN1Cc2csc3c(C(=O)O)c(=O)c4cc(F)c(N5CCNCC5)c1c4n23` registered an MIC of 0.025 µg/mL (≈ 0.0644 µM). The ED50 in the assay listed under Mus musculus [1] is over 2 mg/kg.
`CN1Cc2csc3c(C(=O)O)c(=O)c4cc(F)c(N5CCC(N)C5)c1c4n23` (centres undefined): the MIC against Klebsiella pneumoniae was found to be 0.025 µg/mL (≈ 0.0644 µM). Further, in the assay filed under Mus musculus [1], the ED50 was over 2 mg/kg.
For `CN1Cc2csc3c(C(=O)O)c(=O)c4cc(F)c(N5CCSCC5)c1c4n23`, the minimal inhibitory concentration (MIC) in the assay on Staphylococcus aureus [2] turned out to be 0.025 µg/mL (≈ 0.0617 µM); in assay [3], 0.025 µg/mL (≈ 0.0617 µM); in the assay with Staphylococcus aureus [5], 0.0125 µg/mL (≈ 0.0308 µM). In the assay filed under Mus musculus [4], this compound came in with an ED50 of over 12 mg/kg.
The compound `CN1Cc2csc3c(C(=O)O)c(=O)c4cc(F)c(N5CCCC5)c1c4n23` came in with an ED50 in the assay listed under Mus musculus [6] of over 2 mg/kg.
Turning to `CNCC1CCN(c2c(F)cc3c(=O)c(C(=O)O)c4scc5n4c3c2N(C)C5)C1` (centres undefined), the lowest concentration to inhibit growth in the assay with Klebsiella pneumoniae (MIC) was 0.025 µg/mL (≈ 0.06 µM). In the assay filed under Mus musculus [4], this compound gave an ED50 of over 12 mg/kg.
For `CC1CN(c2c(F)cc3c(=O)c(C(=O)O)c4scc5n4c3c2N(C)C5)CCN1C` (centres undefined), the 50% effective dose (ED50) in the assay filed under Mus musculus [7] was 3 mg/kg; in the assay filed under Mus musculus [1], 2 mg/kg.
For `CCC1CN(c2c(F)cc3c(=O)c(C(=O)O)c4scc5n4c3c2N(C)C5)CCN1C` (centres undefined), the MIC against Staphylococcus aureus [2] and against Staphylococcus aureus [5] was 0.05 µg/mL (≈ 0.116 µM) throughout.
As for `C[C@@H]1CN(c2c(F)cc3c(=O)c(C(=O)O)c4scc5n4c3c2N(C)C5)C[C@H](C)N1C`, the 50% effective dose (ED50) in the assay filed under Mus musculus [7] and in the assay filed under Mus musculus [1] was 2 mg/kg throughout. For the same compound, inhibition of growth against Staphylococcus aureus [2] (MIC) required 0.025 µg/mL (≈ 0.0581 µM).
As for `C[C@@H]1CN(c2c(F)cc3c(=O)c(C(=O)O)c4scc5n4c3c2N(C)C5)C[C@H](C)N1`, the minimal inhibitory concentration (MIC) in the assay on Staphylococcus aureus [2], against Escherichia coli [8] and against Staphylococcus aureus [5] was 0.05 µg/mL (≈ 0.12 µM) each time. In the assay listed under Mus musculus [1], this compound came in with an ED50 of over 2 mg/kg.
Compound `CN1Cc2csc3c(C(=O)O)c(=O)c4cc(F)c(N5CCC(O)C5)c1c4n23` (centres undefined) registered a median effective dose (ED50) in the assay listed under Mus musculus [4] of over 12 mg/kg.
Consider `CCN1CCN(c2c(F)cc3c(=O)c(C(=O)O)c4scc5n4c3c2N(C)C5)CC1`, for which the MIC with Klebsiella pneumoniae, in the assay on Escherichia coli [8] and in the assay on Staphylococcus aureus [5] was 0.05 µg/mL (≈ 0.12 µM) in each case. Also, the ED50 in the assay filed under Mus musculus [6] was 1 mg/kg; in the assay listed under Mus musculus [4], 3 mg/kg.
Consider `CCN1[C@H](C)CN(c2c(F)cc3c(=O)c(C(=O)O)c4scc5n4c3c2N(C)C5)C[C@@H]1C.Cl`, for which the MIC in the assay on Staphylococcus aureus [2] and with Staphylococcus aureus [5] was 0.05 µg/mL in each case.
Take `CCC1CN(c2c(F)cc3c(=O)c(C(=O)O)c4scc5n4c3c2N(C)C5)CCN1.Cl` (centres undefined): the minimum inhibitory concentration (MIC) against Staphylococcus aureus [2] and with Staphylococcus aureus [5] was 0.05 µg/mL throughout.
For `CCNCC1CCN(c2c(F)cc3c(=O)c(C(=O)O)c4scc5n4c3c2N(C)C5)C1.Cl` (centres undefined), the MIC in the assay with Klebsiella pneumoniae is 0.05 µg/mL. The same compound yielded an ED50 in the assay filed under Mus musculus [4] of over 12 mg/kg.
`CC1CN(c2c(F)cc3c(=O)c(C(=O)O)c4scc5n4c3c2N(C)C5)CCN1.Cl` (centres undefined) gave an ED50 in the assay listed under Mus musculus [1] of over 2 mg/kg.
For `CN1CCN(c2c(F)cc3c(=O)c(C(=O)O)c4scc5n4c3c2N(C)C5)CC1`, the MIC in the assay with Klebsiella pneumoniae, with Escherichia coli [9] and against Staphylococcus aureus [5] was 0.05 µg/mL (≈ 0.124 µM) throughout. In addition, the ED50 in the assay filed under Mus musculus [6] was 1 mg/kg; in the assay filed under Mus musculus [4], 3 mg/kg.
In turn, `CN1Cc2csc3c(C(=O)O)c(=O)c4cc(F)c(N5CCOCC5)c1c4n23` yielded an MIC with Klebsiella pneumoniae of 0.05 µg/mL (≈ 0.128 µM). This compound also registered an ED50 in the assay filed under Mus musculus [4] of over 12 mg/kg.
As for `CC1COc2c(N3CCN(C)CC3)c(F)cc3c(=O)c(C(=O)O)cn1c23` (centres undefined) [OFLOXACIN], the median effective dose (ED50) in the assay listed under Mus musculus [1] came out at 1 mg/kg; in the assay filed under Mus musculus [4], 11 mg/kg.
